Peptide text beside a SMILES is read from it. * marks the point of attachment. Dansyl = CN(C)c1cccc2c(S(=O)(=O)*)cccc12
T1: Tiam2 PDZ domain (Mus musculus, UniProt Q6ZPF3)
T1 sequence (Q6ZPF3 908-997 limits assumed): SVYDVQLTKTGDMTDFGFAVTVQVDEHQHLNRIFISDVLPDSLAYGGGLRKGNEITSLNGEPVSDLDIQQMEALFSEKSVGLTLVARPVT

T2: Caspr4 (Homo sapiens)
T2 chain: ENQKEYFF

T3: Syndecan1 (Homo sapiens)
T3 chain: TKQEEFYA


Key:
[1] = biological target: Tiam1 PDZ domain (wild-type) (Homo sapiens, UniProt Q13009); assay: Equilibrium fluorescence anisotropy binding of dansylated peptides
Chain of Tiam1 PDZ domain (wild-type) (Q13009 841-930 limits assumed): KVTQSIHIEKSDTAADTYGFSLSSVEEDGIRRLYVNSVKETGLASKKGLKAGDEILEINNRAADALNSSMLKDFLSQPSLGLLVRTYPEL
Outline: (§1)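 Purified PDZ domains were titrated from a 1.5 mM stock into 1 μM N-terminally dansylated peptide at 25 °C in a stirred cuvette. Proteins were expressed in E. coli BL21(DE3), purified by Ni-chelate and size-exclusion chromatography, and His6-tag cleaved by TEV; Tiam2 is mouse residues 809–994; mutants made by site-directed mutagenesis. Anisotropy ex 340/em 550 nm, buffer-blank corrected. Kd from hyperbolic fit, mean of ≥3 independent runs; ΔG = RT ln Kd (298.15 K).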

Tiam2 PDZ domain = biological target: T1, Tiam2 PDZ domain; assay: as above
Outline: as §1

Tiam1 PDZ L911M = Tiam1 PDZ L911M (Homo sapiens, UniProt Q13009, L911M); assay: Fluorescence anisotropy binding, Tiam1 PDZ mutant; conditions: for ΔGb: Tiam1 PDZ L911M; for ΔΔGb: ΔGb(mutant) − ΔGb(wild-type), L911M
Chain of Tiam1 PDZ L911M (Q13009 841-930 L911M limits assumed): as the sequence (Q13009 841-930 limits assumed) above, with L71M counted along it
Outline: as §1

Tiam1 PDZ K912E = Tiam1 PDZ K912E (Homo sapiens, UniProt Q13009, K912E); assay: Fluorescence anisotropy binding, Tiam1 PDZ mutant; conditions: for ΔGb: Tiam1 PDZ K912E; for ΔΔGb: ΔGb(mutant) − ΔGb(wild-type), K912E
Chain of Tiam1 PDZ K912E (Q13009 841-930 K912E limits assumed): as the sequence (Q13009 841-930 limits assumed) above, with K72E counted along it
Outline: as §1

Tiam1 PDZ L911M/K912E [2] = biological target: Tiam1 PDZ L911M/K912E (Mus musculus, UniProt Q60610, L911M/K912E, species not given); assay: Fluorescence anisotropy binding and double-mutant cycle, Tiam1 PDZ mutant; conditions: Tiam1 PDZ L911M/K912E; for Kd: fluorescence anisotropy, 25 °C
Chain of Tiam1 PDZ L911M/K912E (Mus musculus, UniProt Q60610, L911M/K912E, species not given) (Q60610 2-1591 L911M/K912E): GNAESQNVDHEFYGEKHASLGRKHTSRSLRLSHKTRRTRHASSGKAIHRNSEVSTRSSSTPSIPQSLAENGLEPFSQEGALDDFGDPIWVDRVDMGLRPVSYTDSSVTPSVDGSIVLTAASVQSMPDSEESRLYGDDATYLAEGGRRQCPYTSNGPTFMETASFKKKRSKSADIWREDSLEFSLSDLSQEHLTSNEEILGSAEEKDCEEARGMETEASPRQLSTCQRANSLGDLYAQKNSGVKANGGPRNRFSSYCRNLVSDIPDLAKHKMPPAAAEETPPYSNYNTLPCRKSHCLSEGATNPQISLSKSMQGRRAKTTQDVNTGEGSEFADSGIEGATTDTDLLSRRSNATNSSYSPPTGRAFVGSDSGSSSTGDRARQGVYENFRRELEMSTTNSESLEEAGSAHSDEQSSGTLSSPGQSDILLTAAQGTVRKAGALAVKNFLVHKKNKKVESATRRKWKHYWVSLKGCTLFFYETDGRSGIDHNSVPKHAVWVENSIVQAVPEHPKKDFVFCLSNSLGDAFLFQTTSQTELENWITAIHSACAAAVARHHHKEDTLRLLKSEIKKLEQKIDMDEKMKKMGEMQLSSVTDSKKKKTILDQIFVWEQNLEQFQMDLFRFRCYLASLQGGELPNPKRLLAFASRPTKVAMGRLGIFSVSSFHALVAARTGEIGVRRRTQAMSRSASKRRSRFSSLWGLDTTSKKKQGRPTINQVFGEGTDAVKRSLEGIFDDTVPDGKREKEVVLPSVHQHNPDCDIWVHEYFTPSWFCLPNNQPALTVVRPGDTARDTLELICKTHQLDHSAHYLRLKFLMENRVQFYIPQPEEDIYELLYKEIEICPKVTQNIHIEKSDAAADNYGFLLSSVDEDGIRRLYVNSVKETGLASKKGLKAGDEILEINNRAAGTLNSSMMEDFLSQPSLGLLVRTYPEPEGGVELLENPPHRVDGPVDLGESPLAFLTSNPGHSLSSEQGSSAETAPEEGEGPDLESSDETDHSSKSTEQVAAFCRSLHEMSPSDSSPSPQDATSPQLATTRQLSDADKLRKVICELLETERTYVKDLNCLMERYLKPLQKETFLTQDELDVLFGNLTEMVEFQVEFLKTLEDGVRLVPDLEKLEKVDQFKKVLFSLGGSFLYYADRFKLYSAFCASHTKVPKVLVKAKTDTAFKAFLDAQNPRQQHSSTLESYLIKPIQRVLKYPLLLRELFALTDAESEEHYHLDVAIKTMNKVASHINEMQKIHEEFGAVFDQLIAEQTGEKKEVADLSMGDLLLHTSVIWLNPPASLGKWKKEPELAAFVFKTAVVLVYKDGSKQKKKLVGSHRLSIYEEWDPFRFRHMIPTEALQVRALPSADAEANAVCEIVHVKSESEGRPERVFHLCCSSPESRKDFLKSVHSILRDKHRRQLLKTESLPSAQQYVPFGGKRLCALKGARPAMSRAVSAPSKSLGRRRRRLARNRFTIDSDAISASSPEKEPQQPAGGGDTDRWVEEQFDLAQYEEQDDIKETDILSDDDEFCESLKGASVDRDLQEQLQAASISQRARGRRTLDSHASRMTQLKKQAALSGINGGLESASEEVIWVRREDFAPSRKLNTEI
Outline: (§2)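 Wild-type, single- and double-mutant Tiam1 PDZ (E. coli-expressed, tag-cleaved) were each titrated into 1 μM dansylated peptide at 25 °C. Anisotropy read at ex 340/em 550 nm; Kd from hyperbolic fit, ≥3 independent runs. ΔG = RT ln Kd at 298.15 K. Coupling energy ΔΔΔGint = (ΔGWT − ΔGM1) − (ΔGM2 − ΔGDM), with errors propagated by standard methods.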

Tiam1 PDZ L911M/K912E [3] = assay: as above; conditions: for ΔΔΔGint (pair-wise coupling free energy): double-mutant cycle L911/K912 (S-2 pocket); for Σ singles: sum of ΔΔGb of single mutants L911M and K912E; for ΔΔGb: ΔGb(mutant) − ΔGb(wild-type), L911M/K912E
Outline: as §2

Tiam1 PDZ L915F = Tiam1 PDZ L915F (Homo sapiens, UniProt Q13009, L915F); assay: Fluorescence anisotropy binding, Tiam1 PDZ mutant; conditions: for ΔGb: Tiam1 PDZ L915F; for ΔΔGb: ΔGb(mutant) − ΔGb(wild-type), L915F
Chain of Tiam1 PDZ L915F (Q13009 841-930 L915F limits assumed): as the sequence (Q13009 841-930 limits assumed) above, with L75F counted along it
Outline: as §1

Tiam1 PDZ L920V = Tiam1 PDZ L920V (Homo sapiens, UniProt Q13009, L920V); assay: Fluorescence anisotropy binding, Tiam1 PDZ mutant; conditions: for ΔGb: Tiam1 PDZ L920V; for ΔΔGb: ΔGb(mutant) − ΔGb(wild-type)
Chain of Tiam1 PDZ L920V (Q13009 841-930 L920V limits assumed): as the sequence (Q13009 841-930 limits assumed) above, with L80V counted along it
Outline: as §1

Tiam1 PDZ L915F/L920V [4] = biological target: Tiam1 PDZ L915F/L920V (Mus musculus, UniProt Q60610, L915F/L920V, species not given); assay: Fluorescence anisotropy binding and double-mutant cycle, Tiam1 PDZ mutant; conditions: Tiam1 PDZ L915F/L920V; for Kd: fluorescence anisotropy, 25 °C
Chain of Tiam1 PDZ L915F/L920V (Mus musculus, UniProt Q60610, L915F/L920V, species not given) (Q60610 2-1591 L915F/L920V): as the sequence (Q60610 2-1591 L911M/K912E) above, with M910L, E911K, L914F, L919V counted along it
Outline: as §2

Tiam1 PDZ L915F/L920V [5] = assay: as above; conditions: for ΔΔΔGint (pair-wise coupling free energy): double-mutant cycle L915/L920 (S0 pocket); for Σ singles: sum of ΔΔGb of single mutants L915F and L920V
Outline: as §2

[6] = biological target: Tiam1 PDZ QM (L911M/K912E/L915F/L920V) (Homo sapiens, UniProt Q13009, K912E/L911M/L915F/L920V); assay: Fluorescence anisotropy binding, Tiam1 PDZ quadruple mutant; conditions: for ΔGb: Tiam1 PDZ QM
Chain of Tiam1 PDZ QM (L911M/K912E/L915F/L920V) (Homo sapiens, UniProt Q13009, K912E/L911M/L915F/L920V) (Q13009 841-930 L911M/K912E/L915F/L920V limits assumed): as the sequence (Q13009 841-930 limits assumed) above, with L71M, K72E, L75F, L80V counted along it
Outline: as §1

[7] = tested on: Tiam1 PDZ QM (L911M/K912E/L915F/L920V); assay: as above; conditions: for ΔΔGb: ΔGb(mutant) − ΔGb(wild-type), QM
Outline: as §1

Caspr4 = biological target: T2, Caspr4; assay: fluorescence anisotropy
Syndecan1 = biological target: T3, Syndecan1; assay: fluorescence anisotropy

Molecule | Kd [1] [µM] | Kd (Tiam2 PDZ domain) [µM] | Kd (Tiam1 PDZ L911M) [µM] | ΔGb (Tiam1 PDZ L911M) [kcal/mol] | ΔΔGb (Tiam1 PDZ L911M) [kcal/mol] | Kd (Tiam1 PDZ K912E) [µM] | ΔGb (Tiam1 PDZ K912E) [kcal/mol] | ΔΔGb (Tiam1 PDZ K912E) [kcal/mol] | ΔGb (Tiam1 PDZ L911M/K912E [2]) [kcal/mol] | Kd (Tiam1 PDZ L911M/K912E [2]) [µM] | ΔΔΔGint (pair-wise coupling free energy) (Tiam1 PDZ L911M/K912E [3]) [kcal/mol] | Σ singles (Tiam1 PDZ L911M/K912E [3]) [kcal/mol] | ΔΔGb (Tiam1 PDZ L911M/K912E [3]) [kcal/mol] | Kd (Tiam1 PDZ L915F) [µM] | ΔGb (Tiam1 PDZ L915F) [kcal/mol] | ΔΔGb (Tiam1 PDZ L915F) [kcal/mol] | Kd (Tiam1 PDZ L920V) [µM] | ΔGb (Tiam1 PDZ L920V) [kcal/mol] | ΔΔGb (Tiam1 PDZ L920V; L920V) [kcal/mol] | ΔGb (Tiam1 PDZ L915F/L920V [4]) [kcal/mol] | further results
C[C@H](NC(=O)[C@H](C)NC(=O)[C@H](Cc1ccc(O)cc1)NS(=O)(=O)c1cccc2c(N(C)C)cccc12)C(=O)N[C@@H](CCCCN)C(=O)N[C@@H](C)C(=O)N[C@@H](Cc1ccccc1)C(=O)N[C@@H](CCCNC(=N)N)C(=O)N[C@@H](Cc1ccccc1)C(=O)O [Tiam1 peptide 3 (Group II)] (Dansyl-YAAKAFRF-OH) | 200 ± 50 | 7.7 ± 1.3 |  |  |  |  |  |  |  |  |  |  |  |  |  |  |  |  |  |  | 
CN(C)c1cccc2c(S(=O)(=O)N[C@@H](CCC(=O)O)C(=O)N[C@@H](CC(N)=O)C(=O)N[C@@H](CCC(N)=O)C(=O)N[C@@H](CCCCN)C(=O)N[C@@H](CCC(=O)O)C(=O)N[C@@H](Cc3ccc(O)cc3)C(=O)N[C@@H](Cc3ccccc3)C(=O)N[C@@H](Cc3ccccc3)C(=O)O)cccc12 [Caspr4] (Dansyl-ENQKEYFF-OH) |  | 3.4 ± 0.3 | 14 ± 0.3 | -6.61 ± 0.01 | -0.18 ± 0.02 | 58.6 ± 4.1 | -5.77 ± 0.04 | 0.67 ± 0.04 | -6.19 ± 0.02 | 28.9 ± 0.9 | -0.25 ± 0.04 | 0.49 ± 0.04 | 0.24 ± 0.02 | 61 ± 4 | -5.74 ± 0.04 | 0.69 ± 0.04 | 10.8 ± 0.6 | -6.77 ± 0.03 | -0.33 ± 0.04 | -5.61 ± 0.04 | ΔGb ([1]; wild-type Tiam1 PDZ, ΔG = RT ln(Kd), T 298.15 K): -6.43 ± 0.01 kcal/mol; fold lower Kd for Tiam2 PDZ than for Tiam1 PDZ (Tiam2 PDZ domain; Tiam2 vs Tiam1 PDZ): ~6 fold; fold decrease in Kd vs wild-type Tiam1 PDZ (Tiam1 PDZ L920V; L920V): ~2 fold; Kd (Tiam1 PDZ L915F/L920V [4]): 76.5 ± 3.4 µM; ΔΔΔGint (pair-wise coupling free energy) (Tiam1 PDZ L915F/L920V [5]): 0.38 ± 0.10 kcal/mol; Σ singles (Tiam1 PDZ L915F/L920V [5]): 0.36 ± 0.06 kcal/mol; Kd [6]: 18.3 ± 0.3 µM; ΔGb [6]: -6.46 ± 0.01 kcal/mol; fold higher Kd than Tiam2 PDZ domain ([7]; QM vs Tiam2 PDZ): 5 fold; ΔΔGb [7]: -0.02 ± 0.02 kcal/mol
C[C@H](NC(=O)[C@H](Cc1ccc(O)cc1)NC(=O)[C@H](Cc1ccccc1)NC(=O)[C@H](CCC(=O)O)NC(=O)[C@H](CCC(=O)O)NC(=O)[C@H](CCC(N)=O)NC(=O)[C@H](CCCCN)NC(=O)[C@@H](NS(=O)(=O)c1cccc2c(N(C)C)cccc12)[C@@H](C)O)C(=O)O [Syndecan1] (Dansyl-TKQEEFYA-OH) |  | 200 ± 20 | 34.7 ± 0.7 | -6.08 ± 0.01 | 0.15 ± 0.02 | 140 ± 20 | -5.25 ± 0.08 | 0.98 ± 0.09 | -5.00 ± 0.10 | 211 ± 36 | 0.07 ± 0.13 | 1.13 ± 0.09 | 1.20 ± 0.10 | 81 ± 7 | -5.58 ± 0.05 | 0.65 ± 0.06 | 46 ± 3 | -5.92 ± 0.03 | 0.31 ± 0.04 | -4.91 ± 0.08 | Kd (Tiam1 PDZ L915F/L920V [4]): 250 ± 20 µM; ΔΔΔGint (pair-wise coupling free energy) (Tiam1 PDZ L915F/L920V [5]): 0.36 ± 0.13 kcal/mol; Σ singles (Tiam1 PDZ L915F/L920V [5]): 0.96 ± 0.07 kcal/mol; ΔΔGb (Tiam1 PDZ L915F/L920V [5]; ΔGb(mutant) − ΔGb(wild-type), L915F/L920V): 1.32 ± 0.09 kcal/mol; Kd [6]: 122 ± 8 µM; ΔGb [6]: -5.33 ± 0.04 kcal/mol; fold lower Kd than Tiam2 PDZ domain ([7]; QM vs Tiam2 PDZ): 1.6 fold; ΔΔGb [7]: 0.89 ± 0.04 kcal/mol
Tiam1 PDZ (protein) VTQSIHIEKSDTAADTYGFSLSSVEEDGIRRLYVNSVKETGLASKKGLKAGDEILEINNRAADALNSSMM |  |  |  |  |  |  |  |  |  |  |  |  |  |  |  |  |  |  |  |  | Kd (Caspr4): 14 µM; Kd (Syndecan1): 34.7 µM

Further molecules by falling Kd (Tiam2 PDZ domain), results first:

Kd [1] [µM] | Kd (Tiam2 PDZ domain) [µM] | Kd (Tiam1 PDZ L911M) [µM] | ΔGb (Tiam1 PDZ L911M) [kcal/mol] | ΔΔGb (Tiam1 PDZ L911M) [kcal/mol] | Kd (Tiam1 PDZ K912E) [µM] | ΔGb (Tiam1 PDZ K912E) [kcal/mol] | ΔΔGb (Tiam1 PDZ K912E) [kcal/mol] | ΔGb (Tiam1 PDZ L911M/K912E [2]) [kcal/mol] | Kd (Tiam1 PDZ L911M/K912E [2]) [µM] | ΔΔΔGint (pair-wise coupling free energy) (Tiam1 PDZ L911M/K912E [3]) [kcal/mol] | Σ singles (Tiam1 PDZ L911M/K912E [3]) [kcal/mol] | ΔΔGb (Tiam1 PDZ L911M/K912E [3]) [kcal/mol] | Kd (Tiam1 PDZ L915F) [µM] | ΔGb (Tiam1 PDZ L915F) [kcal/mol] | ΔΔGb (Tiam1 PDZ L915F) [kcal/mol] | Kd (Tiam1 PDZ L920V) [µM] | ΔGb (Tiam1 PDZ L920V) [kcal/mol] | ΔΔGb (Tiam1 PDZ L920V; L920V) [kcal/mol] | ΔGb (Tiam1 PDZ L915F/L920V [4]) [kcal/mol] | Molecule | further results
 | 24.1 ± 7.1 |  |  |  |  |  |  |  |  |  |  |  |  |  |  |  |  |  |  | C[C@H](NC(=O)[C@H](Cc1ccc(O)cc1)NC(=O)[C@H](Cc1ccc(O)cc1)NC(=O)[C@H](CCC(=O)O)NC(=O)[C@H](CCCCN)NC(=O)[C@H](CCCNC(=N)N)NC(=O)[C@H](CO)NC(=O)[C@H](CO)NS(=O)(=O)c1cccc2c(N(C)C)cccc12)C(=O)O [Model, reference compound] (Dansyl-SSRKEYYA-OH) | 
90.3 ± 8.3 | 10.9 ± 0.4 |  |  |  |  |  |  |  |  |  |  |  |  |  |  |  |  |  |  | C[C@H](NC(=O)[C@H](Cc1c[nH]c2ccccc12)NC(=O)[C@H](Cc1ccc(O)cc1)NC(=O)[C@H](CCCCN)NC(=O)[C@H](CCC(=O)O)NC(=O)[C@H](C)NC(=O)[C@H](C)NC(=O)[C@H](Cc1ccc(O)cc1)NS(=O)(=O)c1cccc2c(N(C)C)cccc12)C(=O)O [Tiam1 peptide 2 (Group I)] (Dansyl-YAAEKYWA-OH) | 
